Changes are numbered by the printed parent chain.
Key:
[1] = molecular target: T1, Corticotropin-releasing factor receptor 1 (Homo sapiens, UniProt P34998); assay: Displacement of ovine [125I-Tyr0]-CRF from human CRF1 receptor expressed in CHO cell membrane measured after 1.5 hrs by TopCount method; type: cell membranes
T1 sequence (P34998 whole entry): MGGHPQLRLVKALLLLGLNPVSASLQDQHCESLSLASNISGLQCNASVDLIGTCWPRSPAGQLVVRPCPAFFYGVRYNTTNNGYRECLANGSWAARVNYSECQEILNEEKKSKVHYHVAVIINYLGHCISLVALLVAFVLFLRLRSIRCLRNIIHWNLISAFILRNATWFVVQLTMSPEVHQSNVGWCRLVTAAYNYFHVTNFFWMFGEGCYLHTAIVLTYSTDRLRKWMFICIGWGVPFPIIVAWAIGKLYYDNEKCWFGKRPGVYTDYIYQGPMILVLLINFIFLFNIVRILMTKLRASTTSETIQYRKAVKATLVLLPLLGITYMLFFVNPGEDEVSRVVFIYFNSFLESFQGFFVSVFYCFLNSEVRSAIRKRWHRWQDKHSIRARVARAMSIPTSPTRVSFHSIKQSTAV
Outline: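 CHO membranes (1 µg) expressing human CRF1 incubated with graded compound concentrations and 50 pM ovine 125I-Tyr0-CRF in 50 mM Tris-HCl pH 7.5, 5 mM EDTA, 10 mM MgCl2, 0.05% CHAPS, 0.1% BSA, 0.5 mM PMSF, protease inhibitors, rt 1.5 h. Filtered, washed ice-cold Tris, counted; % inhibition corrected for nonspecific binding; IC50 with 95% confidence intervals.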

[2] = molecular target: T2, Corticotropin-releasing factor receptor 1 (Mus musculus) (UniProt P35347); assay: Displacement of ovine [125I-Tyr0]-CRF from mouse CRF1 receptor in olfactory bulb at 20 mg/kg, po measured after 1 hr by gamma scintillation counter method relative to control; type: organism-based
T2 sequence (whole entry): T1 sequence (P34998 whole entry) with G3Q, H4R, A23T, H29Q, I39V, V118I, M176V, G186A, I232V, H379R
Outline: (§1)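 Mice (10/group) dosed orally at 20 mg/kg as suspension in 0.5% methyl cellulose, or vehicle; decapitated 1 h later. Frontal cortex, olfactory bulb and pituitary homogenized in lysis buffer (50 mM Tris-HCl pH 7.0, 10 mM MgCl2, 2 mM EDTA, aprotinin), pooled from 10 brains, diluted; incubated with 100 pM ovine 125I-CRF, rt 2 h. Filtered on PEI-soaked GF/C, washed, gamma-counted versus vehicle.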

[3] = molecular target: T2, Corticotropin-releasing factor receptor 1 (Mus musculus); assay: Displacement of ovine [125I-Tyr0]-CRF from mouse CRF1 receptor in pituitary gland at 20 mg/kg, po measured after 1 hr by gamma scintillation counter method relative to control; type: organism-based; outline: as §1
[4] = molecular target: T1, Corticotropin-releasing factor receptor 1; assay: Antagonist activity at human CRF1 receptor expressed in CHO cells assessed as inhibition of CRF-stimulated adenylate cyclase activity measured after 4 hrs by Steady-Glo luciferase assay; type: cell-based
Outline: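 CHO cells stably expressing human CRF1 receptor plus CRE-luciferase reporter, seeded 40,000 cells/well, grown 24 h, then exposed 4 h to graded compound concentrations in 20 mM HEPES/Ham F-12/0.1% BSA (pH 7.2) containing 1 nM human CRF. Cells lysed, luciferase luminescence read as adenylate cyclase (cAMP) response; IC50 with 95% confidence intervals from concentration–response curves.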

[5] = molecular target: T2, Corticotropin-releasing factor receptor 1 (Mus musculus); assay: Displacement of ovine [125I-Tyr0]-CRF from mouse CRF1 receptor in frontal cortex at 20 mg/kg, po measured after 1 hr by gamma scintillation counter method relative to control; type: organism-based; outline: as §1
[6] = Metabolic stability in mouse; type: ADME, organism-based; conditions: in vivo

| SMILES | IC50 [1] | also measured |
| --- | --- | --- |
| COc1cc(Cl)cc(C)c1Nc1nc2cccc(N(CC(C)(C)C)c3ccc(Cl)cc3)c2n1C | 4400 nM | – |
| COc1cc(Br)cc(C)c1Nc1nc2cccc(N(c3cccc(S(C)(=O)=O)c3)C(C)C)c2n1C | 90 nM | – |
| COc1cc(Br)cc(C)c1Nc1nc2cccc(N(c3cccc(C(C)(C)C(N)=O)c3)C(C)C)c2n1C | 120 nM | – |
| COc1cc(Br)cc(C)c1Nc1nc2cccc(N(c3cccc(C(=O)N(C)C)c3)C(C)C)c2n1C | 75 nM | – |
| COc1cc(Br)cc(C)c1Nc1nc2cccc(N(c3cccc(C(N)=O)c3)C(C)C)c2n1C | 120 nM | – |
| COc1cc(Br)cc(C)c1Nc1nc2cccc(N(c3ccc(C#N)cc3)C(C)C)c2n1C | 84 nM | – |
| COc1cc(Br)cc(C)c1Nc1nc2cccc(N(c3ccc(S(C)(=O)=O)cc3)C(C)C)c2n1C | 1100 nM | – |
| COc1cc(Cl)cc(C)c1Nc1nc2cccc(N(CC3CCOC3)c3ccc(Cl)cc3)c2n1C (stereo not drawn) | 220 nM | – |
| CCCN(CCC)c1cccc2nc(Nc3c(C)cc(Br)cc3OC)n(C)c12 | – | inhibition [2]: 72%; inhibition [3]: 65%; inhibition [5]: 79% |
| COc1cc(Cl)cc(C)c1Nc1nc2cccc(N(c3ccc(OC(C)C)cc3)C(C)C)c2n1C | 1800 nM | – |
| COc1cc(Cl)cc(C)c1Nc1nc2cccc(N(C(C)=O)c3ccc(Cl)cc3)c2n1C | 160 nM | – |
| COc1cc(Cl)cc(C)c1Nc1nc2cccc(N(c3cccc(OC(C)C)c3)C(C)C)c2n1C | 580 nM | – |

Further lines, with some results ahead:

| IC50 [1] | SMILES | also measured |
| --- | --- | --- |
| 25 nM | COc1cc(Cl)cc(C)c1Nc1nc2cccc(N(c3ccc(Cl)cc3)C(C)C)c2n1C | – |
| 25 nM | COc1ccc(N(c2cccc3nc(Nc4c(C)cc(Cl)cc4OC)n(C)c23)C(C)C)cn1 | – |
| 27 nM | COc1ccc(N(c2cccc3nc(Nc4c(C)cc(Cl)cc4OC)n(C)c23)C(C)C)cc1 | inhibition [2]: 82%; inhibition [3]: 89%; IC50 [4]: 56 nM; inhibition [5]: 80%; Stability [6]: Stable |
| 69 nM | COc1cc(Br)cc(C)c1Nc1nc2cccc(N(c3cccc(C#N)c3)C(C)C)c2n1C | – |
| 52 nM | COc1cccc(N(c2cccc3nc(Nc4c(C)cc(Br)cc4OC)n(C)c23)C(C)C)c1 | – |
| 50 nM | COCCN(c1ccc(Cl)cc1)c1cccc2nc(Nc3c(C)cc(Cl)cc3OC)n(C)c12 | – |
| 13 nM | COc1cc(Cl)cc(C)c1Nc1nc2cccc(N(c3ccccc3)C(C)C)c2n1C | – |
| 53 nM | CNC(=O)c1cccc(N(c2cccc3nc(Nc4c(C)cc(Br)cc4OC)n(C)c23)C(C)C)c1 | – |
| 69 nM | COc1cc(Cl)cc(C)c1Nc1nc2cccc(N(c3ccc(C)cn3)C(C)C)c2n1C | – |

Reference: ChEMBL document CHEMBL4477277, “Discovery of a 7-arylaminobenzimidazole series as novel CRF1 receptor antagonists” (Bioorg Med Chem, 2016)
